# Measured values taken from ChEMBL document CHEMBL3585302, “Synthesis and antibacterial activities of cadiolides A, B and C and analogues” (Bioorg Med Chem, 2015).
# Calls of active or inactive are those of the source. The calls are words filed in the database; no cut-off is given here.
# Assays:
# Bacillus subtilis [1] = test: Antibacterial activity against Bacillus subtilis CECT 35 assessed as inhibition of microbial growth incubated for 18 hrs by 2-fold microtiter broth dilution method; format: functional, organism-based; details: CECT 35, 18 h
# Outline: (§1)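 Compounds in DMSO, ten 2-fold serial dilutions (125 down to 0.24 µg/mL tested). Bacteria at OD620 = 0.001 in Nutrient Broth mixed 1:1 with dilutions. Incubated overnight (18 h) at 28°C or 37°C according to strain. Growth read turbidimetrically at OD620. MIC is the lowest concentration giving complete growth inhibition. Triplicate runs. Tetracycline as reference.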
# [2] = tested on: Pectobacterium carotovorum; test: Antibacterial activity against Erwinia carotovora CECT 225 assessed as inhibition of microbial growth incubated for 18 hrs by 2-fold microtiter broth dilution method; format: functional, organism-based; details: CECT 225, 18 h; outline: as §1
# Enterococcus faecalis [3] = test: Antibacterial activity against Enterococcus faecalis CECT 481 assessed as inhibition of microbial growth incubated for 18 hrs by 2-fold microtiter broth dilution method; format: functional, organism-based; details: CECT 481, 18 h; outline: as §1
# Staphylococcus aureus [4] = test: Antibacterial activity against Staphylococcus aureus CECT 86 assessed as inhibition of microbial growth incubated for 18 hrs by 2-fold microtiter broth dilution method; format: functional, organism-based; details: CECT 86, 18 h; outline: as §1
# Salmonella typhi [5] = test: Antibacterial activity against Salmonella typhi CECT 409 assessed as inhibition of microbial growth incubated for 18 hrs by 2-fold microtiter broth dilution method; format: functional, organism-based, Salmonella enterica subsp. enterica serovar Typhi; details: Salmonella enterica, CECT 409, 18 h
# Outline: (§2)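 Compounds in DMSO, ten 2-fold serial dilutions (125 down to 0.24 µg/mL), mixed 1:1 with bacteria in Nutrient Broth at OD620 = 0.001. Incubated overnight (18 h) at 28 or 37 °C depending on strain. Growth read turbidimetrically at OD620; MIC is the lowest concentration completely inhibiting growth, per CLSI. Triplicate runs; tetracycline reference.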
# Escherichia coli [6] = test: Antibacterial activity against Escherichia coli CECT 100 assessed as inhibition of microbial growth incubated for 18 hrs by 2-fold microtiter broth dilution method; format: functional, organism-based; details: CECT 100, 18 h; outline: as §1
# Bacillus cereus [7] = test: Antibacterial activity against Bacillus cereus CECT 148 assessed as inhibition of microbial growth incubated for 18 hrs by 2-fold microtiter broth dilution method; format: functional, organism-based; details: CECT 148, 18 h; outline: as §1
# Escherichia coli [8] = test: Antibacterial activity against Escherichia coli CECT 405 assessed as inhibition of microbial growth incubated for 18 hrs by 2-fold microtiter broth dilution method; format: functional, organism-based; details: CECT 405, 18 h; outline: as §1
# Bacillus cereus [9] = test: Antibacterial activity against Bacillus cereus CECT 148 assessed as inhibition of microbial growth at 125 ug/ml incubated for 18 hrs by 2-fold microtiter broth dilution method; format: functional, organism-based; outline: as §1
# Enterococcus faecalis [10] = test: Antibacterial activity against Enterococcus faecalis CECT 481 assessed as inhibition of microbial growth at 125 ug/ml incubated for 18 hrs by 2-fold microtiter broth dilution method; format: functional, organism-based; outline: as §1
# Staphylococcus aureus [11] = test: Antibacterial activity against Staphylococcus aureus CECT 86 assessed as inhibition of microbial growth at 125 ug/ml incubated for 18 hrs by 2-fold microtiter broth dilution method; format: functional, organism-based; outline: as §1
# Salmonella typhi [12] = test: Antibacterial activity against Salmonella typhi CECT 409 assessed as inhibition of microbial growth at 125 ug/ml incubated for 18 hrs by 2-fold microtiter broth dilution method; format: functional, organism-based; details: Salmonella enterica subsp. enterica serovar Typhi; outline: as §2
# Escherichia coli [13] = test: Antibacterial activity against Escherichia coli CECT 100 assessed as inhibition of microbial growth at 125 ug/ml incubated for 18 hrs by 2-fold microtiter broth dilution method; format: functional, organism-based; outline: as §1
# Bacillus subtilis [14] = test: Antibacterial activity against Bacillus subtilis CECT 35 assessed as inhibition of microbial growth at 125 ug/ml incubated for 18 hrs by 2-fold microtiter broth dilution method; format: functional, organism-based; outline: as §1
# Escherichia coli [15] = test: Antibacterial activity against Escherichia coli CECT 405 assessed as inhibition of microbial growth at 125 ug/ml incubated for 18 hrs by 2-fold microtiter broth dilution method; format: functional, organism-based; outline: as §1
# [16] = tested on: Pectobacterium carotovorum; test: Antibacterial activity against Erwinia carotovora CECT 225 assessed as inhibition of microbial growth at 125 ug/ml incubated for 18 hrs by 2-fold microtiter broth dilution method; format: functional, organism-based; outline: as §1
SMILES,MIC (Bacillus subtilis [1]) [µg/mL],MIC [2] [µg/mL],MIC (Enterococcus faecalis [3]) [µg/mL],MIC (Staphylococcus aureus [4]) [µg/mL],MIC (Salmonella typhi [5]) [µg/mL],MIC (Escherichia coli [6]) [µg/mL],MIC (Bacillus cereus [7]) [µg/mL],MIC (Escherichia coli [8]) [µg/mL],growth inhibition (GI) (Bacillus cereus [9]),growth inhibition (GI) (Enterococcus faecalis [10]),growth inhibition (GI) (Staphylococcus aureus [11]),growth inhibition (GI) (Salmonella typhi [12]),growth inhibition (GI) (Escherichia coli [13]),growth inhibition (GI) (Bacillus subtilis [14]),growth inhibition (GI) (Escherichia coli [15]),growth inhibition (GI) [16]
O=C1O/C(=C\c2ccc(O)cc2)C(c2cc(Br)c(O)c(Br)c2)=C1C(=O)c1cc(Br)c(O)c(Br)c1,125,125,7.81,7.81,7.81,> 125,7.81,7.81,–,–,–,–,–,–,–,–
O=C1O/C(=C\c2cc(Br)c(O)c(Br)c2)C(c2cc(Br)c(O)c(Br)c2)=C1C(=O)c1ccc(O)cc1,125,125,3.9,3.9,3.9,> 125,3.9,7.81,–,–,–,–,–,–,–,–
O=C1O/C(=C\c2cc(Br)c(O)c(Br)c2)C(c2cc(Br)c(O)c(Br)c2)=C1C(=O)c1cc(Br)c(O)c(Br)c1 [CADIOLIDE B],> 125,> 125,7.81,7.81,15.6,> 125,7.81,7.81,–,–,–,–,–,–,–,–
COc1ccc(C2=C(C(=O)c3cc(Br)c(O)c(Br)c3)C(=O)O/C2=C\c2cc(Br)c(O)c(Br)c2)cc1,–,–,–,–,–,–,–,–,inactive,inactive,inactive,inactive,inactive,inactive,inactive,inactive
COc1ccc(C2=C(C(=O)c3ccc(O)cc3)C(=O)O/C2=C\c2ccc(O)c(Br)c2)cc1Br,–,–,–,–,–,–,–,–,inactive,inactive,inactive,inactive,inactive,inactive,inactive,inactive
COc1ccc(C2=C(C(=O)c3ccc(O)c(Br)c3)C(=O)O/C2=C\c2cc(Br)c(O)c(Br)c2)cc1Br,–,–,–,–,–,–,–,–,inactive,inactive,inactive,inactive,inactive,inactive,inactive,inactive
COc1ccc(C2=C(C(=O)c3ccc(O)c(Br)c3)C(=O)O/C2=C\c2ccc(O)c(Br)c2)cc1Br,–,–,–,–,–,–,–,–,inactive,inactive,inactive,inactive,inactive,inactive,inactive,inactive
COc1ccc(C2=C(C(=O)c3ccc(O)c(Br)c3)C(=O)O/C2=C\c2ccc(O)c(Br)c2)cc1,–,–,–,–,–,–,–,–,inactive,inactive,inactive,inactive,inactive,inactive,inactive,inactive
O=C1O/C(=C\c2ccc(O)c(Br)c2)C(c2ccc(O)cc2)=C1C(=O)c1ccc(O)c(Br)c1,> 125,> 125,> 125,> 125,125,> 125,3.9,125,–,–,–,–,–,–,–,–
CN(C)[C@@H]1C(O)=C(C(N)=O)C(=O)[C@@]2(O)C(O)=C3C(=O)c4c(O)cccc4[C@@](C)(O)[C@H]3C[C@@H]12 [TETRACYCLINE],0.97,3.9,0.48,0.24,7.81,3.9,3.9,7.81,–,–,–,–,–,–,–,–
O=C1O/C(=C\c2ccc(O)c(Br)c2)C(c2ccc(O)c(Br)c2)=C1C(=O)c1ccc(O)cc1,125,125,31.2,31.2,31.2,15.6,15.6,15.6,–,–,–,–,–,–,–,–
O=C1O/C(=C\c2ccc(O)cc2)C(c2ccc(O)cc2)=C1C(=O)c1ccc(O)cc1,> 125,125,125,62.5,125,62.5,62.5,62.5,–,–,–,–,–,–,–,–
O=C1O/C(=C\c2ccc(O)cc2)C(c2ccc(O)cc2)=C1C(=O)c1ccco1,> 125,> 125,31.2,15.6,15.6,31.2,15.6,31.2,–,–,–,–,–,–,–,–
O=C1O/C(=C\c2ccc(O)c(Br)c2)C(c2ccc(O)c(Br)c2)=C1C(=O)c1cc(Br)c(O)c(Br)c1 [CADIOLIDE C],125,125,3.9,3.9,3.9,> 125,3.9,3.9,–,–,–,–,–,–,–,–
O=C1O/C(=C\c2cc(Br)c(O)c(Br)c2)C(c2ccc(O)cc2)=C1C(=O)c1cc(Br)c(O)c(Br)c1,125,125,15.6,15.6,15.6,> 125,15.6,15.6,–,–,–,–,–,–,–,–
O=C1O/C(=C\c2cc(Br)c(O)c(Br)c2)C(c2ccc(O)c(Br)c2)=C1C(=O)c1ccc(O)c(Br)c1,125,125,1.95,3.9,3.9,> 125,1.95,3.9,–,–,–,–,–,–,–,–
O=C1O/C(=C\c2cc(Br)c(O)c(Br)c2)C(c2cc(Br)c(O)c(Br)c2)=C1C(=O)c1ccc(O)c(Br)c1,125,125,3.9,3.9,3.9,> 125,3.9,1.95,–,–,–,–,–,–,–,–
O=C1O/C(=C\c2ccc(O)c(Br)c2)C(c2ccc(O)cc2)=C1C(=O)c1ccc(O)cc1,> 125,> 125,> 125,> 125,> 125,> 125,125,> 125,–,–,–,–,–,–,–,–
